Active and inactive are the calls of the source. The calls are words filed in the database; no cut-off is given here.
Assays:
Trichophyton rubrum [1] = test: Antifungal activity against Trichophyton rubrum IBT 29284 after 7 days by micro broth dilution method; format: functional, organism-based; details: IBT 29284, 168 h
Summary of the method: (§1)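 T. rubrum IBT29284 was tested by broth microdilution using a 4-fold dilution series of 10 concentrations from 50 μM down to 0.2 μM, with 1% DMSO. The inoculum followed CLSI M38-A2, set to OD530 0.90–1.5 and diluted 50-fold in RPMI/MOPS at pH 7.00. Incubation was 7 days at 37 °C, read by OD. IC50 came from a variable-slope sigmoidal fit.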

V79 = test: Cytotoxicity against Chinese hamster V79 cells; format: functional, cell-based; details: Cricetulus griseus
[2] = Cytotoxicity against human SCC114 cells by phenotype-based spindle multipolarity assay; format: functional, cell-based
HeLa = test: Cytotoxicity against human HeLa cells; format: functional, cell-based
[3] = test system: Trichophyton mentagrophytes; test: Antifungal activity against Trichophyton mentagrophytes IBT 2724 after 7 days by micro broth dilution method; format: functional, organism-based; details: IBT 2724, 168 h
Summary of the method: (§2)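 T. mentagrophytes IBT2724 was tested by broth microdilution using an 8-fold dilution series of 10 concentrations from 50 μM down to 0.4 μM, with 1% DMSO. The inoculum was prepared per CLSI M38-A2, adjusted to OD530 0.90–1.5 and diluted 50-fold in RPMI/MOPS at pH 7.00. Plates ran 7 days at 37 °C with an OD read-out. IC50 came from a variable-slope sigmoidal fit.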

MDA-MB-231 [4] = test: Cytotoxicity against human MDA-MB-231 cells assessed as cell viability after 48 hrs by MTT assay; format: functional, cell-based; details: MDA-MB-231, 48 h
Summary of the method: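 MDA-MB-231 cells were grown in L-15 with 10% FCS at 37 °C and seeded at (2-3) × 10^4 per well. Exposure was 24 and/or 48 h, then MTT for at least 4 h, with absorbance read at 570/630 nm. Each condition had at least 3 replicates, reported as mean ± SD of a representative experiment repeated at least three times.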

[5] = Drug degradation in phosphate buffered saline at pH 7.4 assessed as compound hydrolysis after 48 hrs; format: physicochemical; details: read-out: Drug degradation
Summary of the method: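 Oximes were held in PBS at pH 7.4 for 48 h, and hydrolysis to the parent ketones was monitored.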

[6] = test system: Trichophyton mentagrophytes; test: Antifungal activity against Trichophyton mentagrophytes IBT 2724 at 50 uM after 7 days by micro broth dilution method; format: functional; summary of the method: as §2
Trichophyton rubrum [7] = test: Antifungal activity against Trichophyton rubrum IBT 29284 at 50 uM after 7 days by micro broth dilution method; format: functional; summary of the method: as §1
MDA-MB-231 [8] = test: Ratio of griseofulvin IC50 to compound IC50 for human MDA-MB-231 cells; format: functional

Row | Structure (SMILES) | IC50 (Trichophyton rubrum [1]) [µM] | IC50 [3] [µM] | degraded at 48 h [5] [%] | IC50 (V79) [µM] | IC50 [2] [µM] | IC50 (HeLa) [µM] | IC50 (MDA-MB-231 [4]) [µM] | inhibition [6] | inhibition (Trichophyton rubrum [7]) | Ratio IC50 (MDA-MB-231 [8])
1 | COc1cc(OC)c2c(c1Cl)O[C@]1(C2=O)C(OCc2ccc(COC3=CC(=O)C[C@@H](C)[C@]34Oc3c(Cl)c(OC)cc(OC)c3C4=O)cc2)=CC(=O)C[C@H]1C |  |  |  |  |  |  | 8.5 | inactive | inactive | 2
2 | COc1cc(OC)c2c(c1Cl)O[C@]1(C2=O)C(OCc2ccccc2)=C/C(=N\O)C[C@H]1C | 7.9 | 0.3 | < 5 |  |  |  | 1.4 |  |  | 
3 | COC(=O)C1=CC(=O)C=C(OC)[C@]12Oc1c(Cl)c(C)c(Cl)c(O)c1C2=O |  |  |  |  |  |  | 9.9 | inactive | inactive | 2

The next lines start with results.

Row | IC50 (Trichophyton rubrum [1]) [µM] | IC50 [3] [µM] | degraded at 48 h [5] [%] | Structure (SMILES) | IC50 (V79) [µM] | IC50 [2] [µM] | IC50 (HeLa) [µM] | IC50 (MDA-MB-231 [4]) [µM] | inhibition [6] | inhibition (Trichophyton rubrum [7]) | Ratio IC50 (MDA-MB-231 [8])
4 | 0.38 | 0.058 |  | COC1=CC(=O)C[C@@H](C)[C@]12Oc1c(Cl)c(OC)cc(OC)c1C2=O [GRISEOFULVIN] | 8 | 20 | 25 | 18 |  |  | 
5 | 1.3 | 0.19 | < 5 | COC1=C/C(=N\O)C[C@@H](C)[C@]12Oc1c(Cl)c(OC)cc(OC)c1C2=O |  |  |  | 12 |  |  | 
6 | 0.62 | 0.05 |  | CCCOC1=CC(=O)C[C@@H](C)[C@]12Oc1c(Cl)c(OC)cc(OC)c1C2=O | 0.7 |  |  | 16 |  |  | 

From ChEMBL document CHEMBL1955834, “Disparate SAR data of griseofulvin analogues for the dermatophytes Trichophyton mentagrophytes, T. rubrum, and MDA-MB-231 cancer cells” (J Med Chem, 2012)
